Among the data in ChEMBL document CHEMBL1250503, “Stereoselective synthesis and biological evaluation of (R)-rugulactone, (6R)-((4R)-hydroxy-6-phenyl-hex-2-enyl)-5,6-dihydro-pyran-2-one and its 4S epimer” (2010) are zone of inhibition and MIC values, retold here.

Each structure is given as a SMILES string. ≈ marks a conversion by molar mass, not a printed value.

Assay type in all cases: functional
Test [1] relates to Saccharomyces cerevisiae. Briefly: Antifungal activity against Saccharomyces cerevisiae MTCC 171 at 30 ug/ml after 24 to 96 hrs by agar cup diffusion method. The note with it: read-out: DIZ. In outline: (§1)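 Agar cup diffusion on autoclaved Potato Dextrose Agar. 0.5 ml of 24 h old test-organism culture was spread over the solidified agar, and 6 mm cups were bored. Compounds were dissolved in DMSO and added to the cups at two concentrations. A clotrimazole control was included. Plates were held at room temperature for 24–96 h, and inhibition zone diameters were measured.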

Test [2] has as its system Candida albicans. Briefly: Antifungal activity against Candida albicans MTCC 227 at 30 ug/ml after 24 to 96 hrs by agar cup diffusion method. To be noted: read-out: DIZ. In outline:
as §1

In a further test the test system is Pseudomonas aeruginosa. As to the kind of experiment: Antibacterial activity against Pseudomonas aeruginosa MTCC 741 by broth dilution method. In outline:
(§2)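 Broth dilution per National Committee for Clinical Laboratory (NCCL) standards against a bacterial panel. The read-out is the minimum inhibitory concentration (MIC).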

Test [3] relates to Rhizopus arrhizus. As to the kind of experiment: Antifungal activity against Rhizopus oryzae MTCC 262 at 100 ug/ml after 24 to 96 hrs by agar cup diffusion method. To be noted: read-out: DIZ. Summed up:
as §1

Another test concerns Klebsiella pneumoniae. As to the kind of experiment: Antibacterial activity against Klebsiella pneumoniae MTCC 39 by broth dilution method. Summed up: as §2
Test [4] has as its system Aspergillus niger. As to the kind of experiment: Antifungal activity against Aspergillus niger MTCC 1344 at 30 ug/ml after 24 to 96 hrs by agar cup diffusion method. To be noted: read-out: DIZ. Summed up:
as §1

Test [5] concerns Aspergillus niger. As to the kind of experiment: Antifungal activity against Aspergillus niger MTCC 1344 at 100 ug/ml after 24 to 96 hrs by agar cup diffusion method. To be noted: read-out: DIZ. In outline: as §1
Test [6] has as its system Rhizopus arrhizus. Briefly: Antifungal activity against Rhizopus oryzae MTCC 262 at 30 ug/ml after 24 to 96 hrs by agar cup diffusion method. The note with it: read-out: DIZ. In outline:
as §1

The test system of test [7] is Saccharomyces cerevisiae. Briefly: Antifungal activity against Saccharomyces cerevisiae MTCC 171 at 100 ug/ml after 24 to 96 hrs by agar cup diffusion method. To be noted: read-out: DIZ. In outline:
as §1

Test [8] relates to Candida albicans. As to the kind of experiment: Antifungal activity against Candida albicans MTCC 227 at 100 ug/ml after 24 to 96 hrs by agar cup diffusion method. The note with it: read-out: DIZ. Summed up:
as §1

The subject of the next test is Staphylococcus aureus. Briefly: Antibacterial activity against Staphylococcus aureus MTCC 96 by broth dilution method. In outline: as §2
Test [9] deals with Staphylococcus epidermidis. Briefly: Antibacterial activity against Staphylococcus epidermidis MTCC 437 by broth dilution method. Summed up:
as §2

A further test deals with Bacillus subtilis. Briefly: Antibacterial activity against Bacillus subtilis MTCC 441 by broth dilution method. Summed up:
as §2

Another test relates to Escherichia coli. Briefly: Antibacterial activity against Escherichia coli MTCC 443 by broth dilution method. Summed up: as §2

In the case of `O=C1C=CC[C@@H](C/C=C/[C@H](O)CCc2ccccc2)O1`, the zone of inhibition at 30 µg/mL is 8 mm in the test with Saccharomyces cerevisiae [1], 8 mm with Candida albicans [2], 11 mm with Aspergillus niger [4] and 12 mm with Rhizopus arrhizus [6]. Also, the MIC in the test on Pseudomonas aeruginosa amounted to 25 µg/mL (≈ 91.8 µM); with Klebsiella pneumoniae, 100 µg/mL (≈ 367 µM); with Staphylococcus aureus, 50 µg/mL (≈ 184 µM); in [9], 50 µg/mL (≈ 184 µM); against Bacillus subtilis it was 100 µg/mL (≈ 367 µM); against Escherichia coli it was 100 µg/mL (≈ 367 µM). Also, the zone of inhibition at 100 µg/mL in the test with Rhizopus arrhizus [3] was 14 mm; with Aspergillus niger [5], 14 mm; with Saccharomyces cerevisiae [7], 11 mm; in the test with Candida albicans [8], 10 mm.
Consider `O=C1C=CC[C@@H](C/C=C/[C@@H](O)CCc2ccccc2)O1`, for which the zone of inhibition at 30 µg/mL in the test with Saccharomyces cerevisiae [1] worked out at 8 mm; in the test with Candida albicans [2], 9 mm; in the test with Aspergillus niger [4], 9 mm; in the test on Rhizopus arrhizus [6] it was 12 mm. Moreover, the MIC against Pseudomonas aeruginosa was determined as 50 µg/mL (≈ 184 µM); against Klebsiella pneumoniae, 100 µg/mL (≈ 367 µM); with Staphylococcus aureus it was 100 µg/mL (≈ 367 µM); in [9], 100 µg/mL (≈ 367 µM); against Bacillus subtilis it was 50 µg/mL (≈ 184 µM); in the test with Escherichia coli, 100 µg/mL (≈ 367 µM). Moreover, the zone of inhibition at 100 µg/mL amounted to 16 mm with Rhizopus arrhizus [3], 12 mm in the test on Aspergillus niger [5], 10 mm with Saccharomyces cerevisiae [7] and 8 mm in the test with Candida albicans [8].
Regarding `Clc1ccccc1C(c1ccccc1)(c1ccccc1)n1ccnc1` [CLOTRIMAZOLE], the zone of inhibition at 30 µg/mL with Saccharomyces cerevisiae [1] was determined as 23 mm; with Candida albicans [2], 22 mm; in the test with Aspergillus niger [4] it was 18 mm; in the test on Rhizopus arrhizus [6], 21 mm.
Turning to `O=C1CN(/N=C/c2ccc([N+](=O)[O-])o2)C(=O)N1` [NITROFURANTOIN], the MIC in the test with Pseudomonas aeruginosa came to 100 µg/mL (≈ 420 µM); in the test with Klebsiella pneumoniae, 50 µg/mL (≈ 210 µM); in the test on Staphylococcus aureus it was 50 µg/mL (≈ 210 µM); in [9] it was 50 µg/mL (≈ 210 µM); with Bacillus subtilis, 100 µg/mL (≈ 420 µM); with Escherichia coli, 25 µg/mL (≈ 105 µM).
With `CC1(C)S[C@@H]2[C@H](NC(=O)Cc3ccccc3)C(=O)N2[C@H]1C(=O)O` [PENICILLIN G], the MIC (against Staphylococcus aureus; in test [9]; with Bacillus subtilis) was 1.56 µg/mL (≈ 4.67 µM) throughout.
Consider `O=C(/C=C/C[C@@H]1CC=CC(=O)O1)CCc1ccccc1` [R-RUGULACTONE], for which the zone of inhibition at 30 µg/mL amounted to 7 mm in the test with Saccharomyces cerevisiae [1], 7 mm with Candida albicans [2], 14 mm in the test on Aspergillus niger [4] and 11 mm with Rhizopus arrhizus [6]. For the same compound, the MIC with Pseudomonas aeruginosa was 12.5 µg/mL (≈ 46.2 µM); with Klebsiella pneumoniae, 25 µg/mL (≈ 92.5 µM); against Staphylococcus aureus, 50 µg/mL (≈ 185 µM); in test [9], 50 µg/mL (≈ 185 µM); against Bacillus subtilis, 100 µg/mL (≈ 370 µM); against Escherichia coli, 50 µg/mL (≈ 185 µM). Moreover, the zone of inhibition at 100 µg/mL with Rhizopus arrhizus [3] came out at 12 mm; with Aspergillus niger [5], 16 mm; in the test with Saccharomyces cerevisiae [7], 8 mm; in the test with Candida albicans [8], 8 mm.
`CN[C@@H]1[C@H](O[C@H]2[C@H](O[C@H]3[C@H](O)[C@@H](O)[C@H](N=C(N)N)[C@@H](O)[C@@H]3N=C(N)N)O[C@@H](C)[C@]2(O)C=O)O[C@@H](CO)[C@H](O)[C@H]1O` [STREPTOMYCIN]: the MIC with Pseudomonas aeruginosa, against Klebsiella pneumoniae and with Escherichia coli was 1.56 µg/mL (≈ 2.69 µM) throughout.
